# From PubChem BioAssay
# Compounds with a hit are over-represented: about 2.2% of the library has one in this group of screens.
# Statin myotox sup: protects C2C12 myotubes from simvastatin toxicity; ATP luminescence, 48 h; scaled: DMSO 0, geranylgeraniol control 100; rescue of ATP level, % at 7.49 µM; 0.78% of 330,000 active; AID 602340;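 active = mean ATP rescue above about 67%, or every replicate alone reaching that limit, limit read from the data, passing the limit was not always enough; inconclusive = no clear call, values can overlap the other calls; inactive = mean under the limit and some replicate under it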;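 note: myotubes were challenged with 10 µM simvastatin during compound exposure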
# DENV2 CPE: DENV2-induced cell death inhibition | 1.7% of 350,000 active | CPE inhibition, % at 9.99 µM | DENV2-infected cells, cytopathic effect rescue, plate reader | AID 651640; in the data active = CPE inhibition above about 20%, passing the limit was not always enough; inconclusive = no clear call, values can overlap the other calls; tested in BHK-21 cells
# E-sel inducer: E-selectin induction on HUVECs; HUVEC E-selectin immunofluorescence imaging; normalized: neutral wells 0, TNF-alpha wells 100; P16581; 0.37% of 260,000 active; activation, % at 7.58 µM;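 active = mean E-selectin-positive cell signal at least 10% of the positive control, reached in at least 60% of replicates, without over 20% cell loss; inconclusive = no rule given, readout overlaps actives, possibly toxicity-flagged; inactive = the rest, including those meeting only one limit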
# Target sequence (P16581 whole entry, looked up): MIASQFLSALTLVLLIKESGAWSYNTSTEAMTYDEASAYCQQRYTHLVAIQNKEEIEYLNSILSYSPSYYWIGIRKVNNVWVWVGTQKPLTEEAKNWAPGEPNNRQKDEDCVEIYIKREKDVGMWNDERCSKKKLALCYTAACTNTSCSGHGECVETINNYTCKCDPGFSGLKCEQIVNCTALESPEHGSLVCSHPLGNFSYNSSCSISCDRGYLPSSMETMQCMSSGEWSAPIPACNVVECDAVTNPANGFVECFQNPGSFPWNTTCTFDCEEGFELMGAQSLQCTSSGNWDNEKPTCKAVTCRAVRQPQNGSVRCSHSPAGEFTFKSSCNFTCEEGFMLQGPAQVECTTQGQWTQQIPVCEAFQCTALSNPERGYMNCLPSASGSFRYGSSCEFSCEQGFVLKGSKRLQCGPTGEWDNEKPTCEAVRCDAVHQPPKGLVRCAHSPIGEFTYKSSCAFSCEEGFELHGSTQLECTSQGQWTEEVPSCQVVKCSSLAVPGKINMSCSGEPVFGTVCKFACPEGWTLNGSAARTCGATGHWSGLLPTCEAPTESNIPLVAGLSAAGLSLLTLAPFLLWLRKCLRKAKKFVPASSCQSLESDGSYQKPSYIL
#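 System: HUVEC / Compound: single concentration / Signal: immunofluorescence imaging / Read-out: percent E-selectin-positive cells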
# Hits are given with their value; . = inactive; ? = inconclusive; / = no result shown; ! = repeats disagree.
SMILES,Statin myotox sup,DENV2 CPE,E-sel inducer
COc1ccc(C#Cc2ccc([C@H]3[C@H](CO)N4CCCCN(C(=O)Cc5cccnc5)C[C@@H]34)cc2)cc1,/,.,.
CC=Cc1ccc2n(c1=O)C[C@@H]1[C@@H](CO)[C@H](C(=O)O)[C@H]2N1S(=O)(=O)c1ccccc1F (mixture of isomers),.,.,.
COc1ccc(-n2nnnc2C(CCc2ccccc2)N2CCC(n3c(=O)[nH]c4ccccc43)CC2)cc1 (stereo unspecified),.,56.4,.
COc1cccc(C2CCN(C)C2)c1 (stereo unspecified),.,.,.
COCC(=O)N1[C@@H]2c3ccc(C4=CCCC4)c(=O)n3C[C@H]1[C@H](CO)[C@H]2C(=O)OC,.,.,.
O=C(Cc1ccccc1)N1CCCCN2[C@H](C1)[C@@H](c1ccc(C#Cc3ccccc3)cc1)[C@@H]2CO,/,.,.
CCC(c1nnnn1-c1ccc(OC)cc1)N1CCC(n2c(=O)[nH]c3ccccc32)CC1 (stereo unspecified),.,.,/
C[C@@H]1CN([C@@H](C)CO)C(=O)CCCn2nncc2CO[C@H]1CN(C)C(=O)Oc1ccc2ccccc2c1,.,50.2!,.
C[C@@H]1C[C@@H]([C@H](O)CC2CC(=O)NC(=O)C2)C(=O)[C@@H](C)C1,172.9,.,/
COC(=O)C1=C(c2ccccc2OCc2ccccc2)C[C@@H]2CC[C@H]1N2C(=O)NCc1ccc(Cl)cc1,.,57.8,.
CCCCCn1c(N)c(C(=O)NCCN2CCOCC2)c2nc3ccccc3nc21,.,/,/
N#Cc1ccc(CN2Cc3ccccc3-n3nncc3C2)cc1,.,109.1,/
COC(=O)[C@@H]1[C@@H](CO)[C@@H]2Cn3c(ccc(C4=CCCC4)c3=O)[C@H]1N2S(=O)(=O)c1cn(C)cn1,.,.,.
CCOC(=O)c1cccc(C2=C(CNC(C)=O)[C@H]3CC[C@@H](C2)N3Cc2ccccc2)c1,.,32.0,.
COC(=O)C1=C(c2ccc(F)cc2OCc2ccccc2)C[C@@H]2CC[C@H]1N2C(=O)NCc1ccc(OC)cc1,83.9,.,.
COc1ccc(C#Cc2ccc([C@H]3[C@@H](CO)N4CCCCN(C(=O)Cc5ccncc5)C[C@@H]34)cc2)cc1,/,.,.
COC(=O)[C@@H]1[C@@H](CO)[C@@H]2Cn3c(ccc(C4=CCCC4)c3=O)[C@H]1N2C(=O)CC1CC1,.,.,.
CC=Cc1ccc2n(c1=O)C[C@@H]1[C@@H](CO)[C@H](C(=O)OC)[C@H]2N1C(=O)CC (mixture of isomers),.,.,.
COC(=O)C1=C(c2ccc(-c3ccccc3)c(F)c2)C[C@@H]2CC[C@H]1N2C(=O)NCCc1ccccc1,.,30.5,.
CCN(CC)c1ccccc1,.,129.2,/
O=C(Cc1ccccn1)N1CCCCN2[C@@H](CO)[C@H](c3ccc(Br)cc3)[C@@H]2C1,.,.,.
CCC(=O)N1[C@@H]2Cn3c(ccc(-c4cccc(F)c4)c3=O)[C@H]1[C@@H](C(=O)OC)[C@@H]2CO,.,?,.
Cc1cccc(S(=O)(=O)N2[C@@H]3Cn4c(ccc(-c5cccc(F)c5)c4=O)[C@H]2[C@@H](C(=O)O)[C@@H]3CO)c1,.,/,.
Nc1c(C(=O)NCc2ccco2)c2nc3ccccc3nc2n1Cc1ccc(F)cc1,.,/,/
COC(=O)[C@H]1[C@H](CO)[C@H]2Cn3c(cccc3=O)[C@@H]1N2C(=O)C1CCCC1,.,.,.
SMILES,Statin myotox sup,DENV2 CPE,E-sel inducer
Cc1ccc(OC(=O)N(C)C[C@@H]2OCc3ccccc3-c3c(n(C)c4ccccc34)C(=O)N([C@@H](C)CO)C[C@@H]2C)cc1,/,.,.
CCCCC1(CCO)C(=O)NC(=S)NC1=O,.,.,.
CC(=O)OC1(C)CC(C)C(=O)C(C(O)CC2CC(=O)NC(=O)C2)C1 (stereo unspecified),83.4,.,/
Cc1cccnc1-n1c(-c2ccco2)nc2ccccc2c1=O,.,/,/
COc1ccc(C(O)(c2cncnc2)C2CC2)cc1 (stereo unspecified),/,.,/
COC(=O)[C@@H]1[C@@H](CO)[C@@H]2Cn3c(ccc(C4=CCCCC4)c3=O)[C@H]1N2C(=O)CC1CC1,.,?,.
CCN1[C@@H]2c3ccc(-c4cccc(OC)c4)c(=O)n3C[C@H]1[C@H](CO)[C@H]2C(=O)OC,.,.,.
COc1ccc(-c2ccc([C@@H]3[C@@H](CO)N4CCCCN(C(=O)Cc5ccccc5)C[C@H]34)cc2)cc1,/,/,.
COC(=O)[C@H]1[C@H](CO)[C@H]2Cn3c(ccc(-c4cccc(C(=O)N(C)C)c4)c3=O)[C@@H]1N2CC1CC1,/,.,.
COC(=O)C1=C(c2ccc(F)cc2OCc2ccccc2)C[C@@H]2CC[C@H]1N2C(=O)NCc1ccc(Br)cc1,75.5,.,.
COc1ccc(Cn2c(N)c(C(=O)NCc3ccco3)c3nc4ccccc4nc32)cc1,74.1,/,/
O=[N+]([O-])c1cccc(O)c1,.,25.4,/
CCCCCCn1c(N)c(C(=O)NCCN2CCOCC2)c2nc3ccccc3nc21,111.8,/,/
COc1ccc(-c2ccc([C@@H]3[C@@H](CO)N4CCCCN(C(=O)Cc5ccccc5)C[C@@H]34)cc2)cc1,/,/,.
COc1ccc(C#Cc2ccc([C@@H]3[C@@H](CO)N4CCCCN(C(=O)Cc5ccccc5)C[C@@H]34)cc2)cc1,.,.,.
Cc1ccc(OC(=O)N(C)C[C@H]2OCc3ccccc3-c3c(n(C)c4ccccc34)C(=O)N([C@H](C)CO)C[C@@H]2C)cc1,/,.,.
O=C(CN1CC(c2ccccc2)CC1=O)Nc1ccccc1 (stereo unspecified),.,114.8,/
COC(=O)C1=C(c2ccc(OC(F)(F)F)cc2)C[C@@H]2CC[C@H]1N2C(=O)NCCNC(C)=O,.,.,.
CCCc1nc2ccccc2c(=O)n1-c1ccc(OC)cc1,.,/,/
COC(=O)C1=C(c2ccccc2OCc2ccccc2)C[C@@H]2CC[C@H]1N2C(=O)NCc1ccc(N(C)C)cc1,.,.,.
CCCC#Cc1ccc([C@H]2[C@@H](CO)N3CCCCN(C(=O)Cc4ccccn4)C[C@@H]23)cc1,/,.,.
COc1ccc(C#Cc2ccc([C@H]3[C@@H](CO)N4CCCCN(C(=O)Cc5cccnc5)C[C@@H]34)cc2)cc1,/,.,.
COc1cccc(-c2ccc3n(c2=O)C[C@H]2[C@H](CO)[C@@H](C(=O)O)[C@@H]3N2Cc2ccccc2F)c1,.,/,.
COC(=O)C1=C(c2ccc(-c3ccccc3)c(F)c2)C[C@@H]2CC[C@H]1N2C(=O)NCCCOC(C)C,.,24.8,.
CCc1nc2ccccc2c(=O)n1-c1ccc2ccccc2c1,122.5,/,/
SMILES,Statin myotox sup,DENV2 CPE,E-sel inducer
O=C(Cc1ccccn1)N1CCCCN2[C@H](CO)[C@H](c3ccc(Br)cc3)[C@H]2C1,.,.,.
COC(=O)C[C@@H]1CC[C@H]2NC[C@@H](O)COC[C@@H]2O1,.,.,.
Cc1cccc(CN2CCN(CC(=O)N3CCC4(CC3)OCCO4)C2=O)c1,.,/,/
COC(=O)C1=C(c2ccc(F)cc2OCc2ccccc2)C[C@@H]2CC[C@H]1N2C(=O)NCc1ccc(N(C)C)cc1,.,.,/
COC(=O)C1=C(c2ccc(-c3ccccc3)c(F)c2)C[C@@H]2CC[C@H]1N2C(=O)NCCNC(C)=O,.,.,.
O=C(O)[C@@H]1[C@@H](CO)[C@@H]2Cn3c(ccc(C4=CCCCC4)c3=O)[C@H]1N2CCc1ccccc1,.,/,.
O=C(CN1CCN(Cc2ccc(Cl)cc2)C1=O)N1CCC2(CC1)OCCO2,86.8,/,/
C[C@H]1CN([C@@H](C)CO)C(=O)CCCn2nncc2CO[C@@H]1CN(C)C(=O)Oc1ccc2ccccc2c1,.,.,.
